Reference: publication PMC4091826 (Molecular Biology of the Cell, 2014)
Where a chain is given by its changes, count along the chain named. Numbers in names are those of the source. Entries after “also recorded” stand apart in the source; their conditions may differ. No end group written: not given here.

B1: Ssc1 E467A suppressor S205 (E467A, N508K), purified (natural protein, S. cerevisiae, UniProt P0CS90 24-654, looked up)
chain: QSTKVQGSVIGIDLGTTNSAVAIMEGKVPKIIENAEGSRTTPSVVAFTKEGERLVGIPAKRQAVVNPENTLFATKRLIGRRFEDAEVQRDIKQVPYKIVKHSNGDAWVEARGQTYSPAQIGGFVLNKMKETAEAYLGKPVKNAVVTVPAYFNDSQRQATKDAGQIVGLNVLRVVNEPTAAALAYGLEKSDSKVVAVFDLGGGTFDISILDIDNGVFEVKSTNGDTHLGGEDFDIYLLREIVSRFKTETGIDLENDRMAIQRIREAAEKAKIELSSTVSTEINLPFITADASGPKHINMKFSRAQFETLTAPLVKRTVDPVKKALKDAGLSTSDISEVLLVGGMSRMPKVVETVKSLFGKDPSKAVNPDEAVAIGAAVQGAVLSGEVTDVLLLDVTPLSLGIETLGGVFTRLIPRNTTIPTKKSQIFSTAAAGQTSVEIRVFQGARELVRDNKLIGNFTLAGIPPAPKGVPQIEVTFDIDADGIIKVSARDKATNKDSSITVAGSSGLSENEIEQMVNDAEKFKSQDEARKQAIETANKADQLANDTENSLKEFEGKVDKAEAQKVRDQITSLKELVARVQGGEEVNAEELKTKTEELQTSSMKLFEQLYKNDSNNNNNNNGNNAESGETKQ
B2: Ssc1 E467A suppressor S207 (E467A, N508T), purified (natural protein, S. cerevisiae, UniProt P0CS90 24-654, looked up)
chain: B1 chain with K485T
B3: Ssc1 E467A suppressor S208 (E467A, D519G), purified (natural protein, S. cerevisiae, UniProt P0CS90 24-654, looked up)
chain: B1 chain with K485N, D496G
B4: Ssc1 E467A suppressor S209 (E467A, K490R), purified (natural protein, S. cerevisiae, UniProt P0CS90 24-654, looked up)
chain: B1 chain with K467R, K485N
B5: fluorescein-labeled P5 peptide (peptide)
peptide: CALLLSAPRR
modifications: also: fluorescein label, position not given here
B6: G466E (protein)
chain: B1 chain with G443E, A444E, K485N
modifications: left off: His6, end not stated, state not stated
B7: Q465A (protein)
chain: B1 chain with Q442A, A444E, K485N
modifications: left off: His6, end not stated, state not stated
B8: S209 (protein)
chain: B1 chain with K467R, K485N
modifications: left off: His6, end not stated, state not stated
B9: WT Ssc1: Wild type Ssc1 (His6), yeast mtHsp70 (protein)
chain: B1 chain with A444E, K485N
modifications: left off: His6, end not stated, state not stated
B10: D411R (protein)
chain: B1 chain with D388R, A444E, K485N
modifications: left off: His6, end not stated, state not stated
B11: D416R (protein)
chain: B1 chain with D393R, A444E, K485N
modifications: left off: His6, end not stated, state not stated
B12: E467A-D411R (protein)
chain: B1 chain with D388R, K485N
modifications: left off: His6, end not stated, state not stated

Key:
human mtHsp70 [1] = assay: Single-turnover basal ATPase assay, human mtHsp70; format: biochemical; settings: 25°C, buffer A, versus wild type, Figure 1C
Method in brief: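 Purified protein (100 μg) was loaded on ice for 3 min with 50 μM ATP and 25 μCi [γ-32P]ATP in buffer A (25 mM HEPES-KOH pH 7.5, 100 mM KCl, 10 mM Mg(OAc)2). Complexes were isolated immediately on Sephadex G50 and frozen in liquid nitrogen; they contained 1 μM protein. Hydrolysis was then run at 25°C in buffer alone, without stimulators.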

human mtHsp70 [2] = assay: Stimulation of ATPase activity by P5 peptide, human mtHsp70; format: biochemical; settings: 250-fold molar excess of P5; Figure 1D
Method in brief: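 Human mtHsp70[ATP] complexes were formed by incubating 100 μg protein with 50 μM ATP and 25 μCi [γ-32P]ATP on ice for 3 min in buffer A (25 mM HEPES-KOH pH 7.5, 100 mM KCl, 10 mM Mg(OAc)2). Complexes were isolated by Sephadex G50 (1 μM protein) and snap-frozen. Single-turnover hydrolysis was run at 25°C in buffer A, either alone (basal) or with P5 peptide.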

human mtHsp70 [3] = settings: ref Goswami et al., 2010; cited from earlier work
human mtHsp70 [4] = settings: versus wild type; ref Goswami et al., 2010; cited from earlier work
[5] = molecular target: B5; assay: fluorescence polarisation
[6] = molecular target: human mtHsp70, wild type, hexahistidine-tagged, purified (human, UniProt P38646 47-679); assay: fluorescence polarisation
[7] = molecular target: T1, Ssc1 E467A, hexahistidine-tagged, purified (S. cerevisiae, UniProt P0CS90 24-654, E467A); assay: fluorescence polarisation
[8] = molecular target: T2, Ssc1 (yeast mtHsp70), wild type, hexahistidine-tagged, purified (S. cerevisiae, UniProt P0CS90 24-654); assay: fluorescence polarisation
[9] = molecular target: T1, Ssc1 E467A, hexahistidine-tagged, …; assay: fluorescence polarisation; remark: listed apart in the source
[10] = molecular target: T2, Ssc1 (yeast mtHsp70), wild type, …; assay: fluorescence polarisation; remark: listed apart in the source
[11] = molecular target: Ssc1 E467A-D411R, purified (S. cerevisiae, UniProt P0CS90 24-654, D411R | E467A); assay: fluorescence polarisation
Ssc1 D411R, purified = Ssc1 D411R, purified (S. cerevisiae, UniProt P0CS90 24-654, D411R); assay: fluorescence polarisation
[12] = molecular target: T1, Ssc1 E467A, hexahistidine-tagged, …; assay: fluorescence polarisation; remark: listed apart in the source
[13] = molecular target: T2, Ssc1 (yeast mtHsp70), wild type, …; assay: fluorescence polarisation; remark: listed apart in the source
Target sequence in this assay (P0CS90 24-654): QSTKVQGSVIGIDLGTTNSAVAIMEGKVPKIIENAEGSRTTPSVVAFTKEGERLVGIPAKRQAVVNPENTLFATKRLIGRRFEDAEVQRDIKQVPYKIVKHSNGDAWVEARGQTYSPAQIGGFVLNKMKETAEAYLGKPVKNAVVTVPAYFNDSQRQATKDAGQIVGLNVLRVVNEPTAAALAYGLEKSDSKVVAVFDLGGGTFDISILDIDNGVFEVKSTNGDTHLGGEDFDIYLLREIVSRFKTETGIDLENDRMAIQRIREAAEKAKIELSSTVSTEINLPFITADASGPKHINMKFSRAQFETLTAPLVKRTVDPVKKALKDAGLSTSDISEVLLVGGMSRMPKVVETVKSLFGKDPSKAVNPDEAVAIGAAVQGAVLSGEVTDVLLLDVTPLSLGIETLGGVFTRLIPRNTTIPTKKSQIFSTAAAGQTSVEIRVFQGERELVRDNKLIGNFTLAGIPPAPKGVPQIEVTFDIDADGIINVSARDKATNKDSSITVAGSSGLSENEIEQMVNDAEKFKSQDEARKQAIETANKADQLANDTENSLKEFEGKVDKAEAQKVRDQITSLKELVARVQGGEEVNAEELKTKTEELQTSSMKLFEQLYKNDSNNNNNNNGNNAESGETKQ

Ssc1 [14] = assay: Single-turnover basal ATPase assay, Ssc1; format: biochemical, S. cerevisiae; settings: 25°C; for fold increase in basal ATPase activity: buffer A, versus wild type
yeast cells = assay: Growth phenotype; format: cell-based, S. cerevisiae; settings: minimal medium or 5-FOA medium, serial dilutions
Ssc1 [15] = assay: Stimulation of ATPase activity by P5 peptide, Ssc1; format: biochemical, S. cerevisiae; settings: 100-fold molar excess P5, single-turnover
Ssc1 [16] = assay: Limited proteolytic cleavage by trypsin; format: biochemical, S. cerevisiae; settings: 1:100 (wt/wt) trypsin, 25°C, SDS-PAGE
Tim44 = assay: Coimmunoprecipitation of Ssc1 with Tim44; format: binding, S. cerevisiae; settings: mitochondrial lysates, anti-Ssc1, presence or absence of 1 mM ATP; Figure 6A
Ssc1 [17] = assay: Tryptophan fluorescence quenching upon ATP binding, Ssc1; format: biochemical, S. cerevisiae; settings: 2.5 μM protein, 1000-fold excess ATP, wild type set at 100%
Ssc1 [18] = assay: ATP-induced substrate release by fluorescence anisotropy, Ssc1; format: biochemical, S. cerevisiae; settings: 2.5 mM ATP, 5 μM Ssc1[F-P5]; for ATP-induced substrate release, in words: 5 min

human mtHsp70, wild type, hexahistidine-tagged, purified, sequence (P38646 47-679): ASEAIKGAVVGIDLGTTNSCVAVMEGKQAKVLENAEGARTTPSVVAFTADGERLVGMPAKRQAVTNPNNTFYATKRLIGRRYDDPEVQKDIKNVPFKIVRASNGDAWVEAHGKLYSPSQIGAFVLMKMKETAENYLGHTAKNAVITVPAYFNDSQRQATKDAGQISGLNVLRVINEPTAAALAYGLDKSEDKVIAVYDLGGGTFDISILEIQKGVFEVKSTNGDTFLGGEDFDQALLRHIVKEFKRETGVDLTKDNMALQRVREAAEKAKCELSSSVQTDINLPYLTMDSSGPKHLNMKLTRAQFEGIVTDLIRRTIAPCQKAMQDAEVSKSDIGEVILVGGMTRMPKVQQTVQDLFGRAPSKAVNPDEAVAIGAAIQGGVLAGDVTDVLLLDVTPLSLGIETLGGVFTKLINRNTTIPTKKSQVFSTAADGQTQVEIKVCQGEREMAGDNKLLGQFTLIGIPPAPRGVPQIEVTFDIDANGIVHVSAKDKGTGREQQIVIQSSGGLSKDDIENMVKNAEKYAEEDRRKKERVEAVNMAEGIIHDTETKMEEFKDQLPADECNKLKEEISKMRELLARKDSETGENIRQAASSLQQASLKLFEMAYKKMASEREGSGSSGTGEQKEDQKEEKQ

## mtHsp70Q488A
Human mtHsp70 [1]
  fold enhancement in basal ATPase activity: 2.75 fold
Human mtHsp70 [2]
  stimulation of ATPase activity by P5 substrate peptide, in words: marked decrease in stimulation of ATPase activity by P5 substrate peptide

## mtHsp70G489E
Human mtHsp70 [3]
  loss in stimulation of ATPase activity by peptide substrates: 70%
Human mtHsp70 [4]
  elevated basal rate of ATP hydrolysis: fivefold elevated
Human mtHsp70 [2]
  stimulation of ATPase activity by P5 substrate peptide, in words: marked decrease in stimulation of ATPase activity by P5 substrate peptide

## B1
[5]
  substrate release upon ATP binding: > 50%

## B2
[5]
  substrate release upon ATP binding: > 50%

## B3
[5]
  substrate release upon ATP binding: > 50%

## B4
[5]
  substrate release upon ATP binding: > 50%

## B5
[6]
  binding result: binds
[7]
  kon: 3400 M⁻¹ s⁻¹
[8]
  kon: 14000 M⁻¹ s⁻¹
[9]
  koff: 0.0039 ± 0.000131 s⁻¹
[10]
  koff: 0.0023 ± 3.47e-05 s⁻¹
[11]
  binding result: binds
Ssc1 D411R, purified
  binding result: binds
[12]
  Kd: 1750 ± 269 nM
[13]
  Kd: 200 ± 37 nM

## B6
Ssc1 [14]
  fold increase in basal ATPase activity: 11 fold
Yeast cells
  growth phenotype, in words: lethal and unable to grow on 5-FOA medium

## B7
Ssc1 [14]
  fold increase in basal ATPase activity: 2.25 fold
Yeast cells
  growth phenotype, in words: viable at 30 °C but displayed temperature sensitivity at 34 and 37 °C

## B8
Ssc1 [14]
  basal ATPase activity, in words: able to suppress the elevated basal activity of the mutant
Ssc1 [15]
  stimulation of ATPase activity by P5, in words: could stimulate ATPase activity similar to wild-type levels; also recorded: augment peptide-mediated ATPase stimulation

## B9
Ssc1 [16]
  trypsin cleavage pattern, in words: limited proteolysis pattern, leading to formation of stable 30-kDa fragments
Tim44
  interaction with Tim44, in words: robust interaction with Tim44 in the absence of ATP, and this binding was sensitive to the presence of ATP

## B10
Ssc1 [14]
  fold increase in basal ATPase activity: twofold increase
Ssc1 [15]
  stimulation of ATPase activity by P5, in words: modest reductions in stimulation of ATPase activity by substrate
Ssc1 [17]
  tryptophan fluorescence quenching upon ATP binding, in words: modest reductions
Ssc1 [18]
  ATP-induced substrate release, in words: modest reductions
Yeast cells
  growth phenotype, in words: did not result in a growth defect; also recorded: completely viable

## B11
Ssc1 [14]
  fold increase in basal ATPase activity: 4.5 fold
Ssc1 [15]
  stimulation of ATPase activity by P5, in words: stimulated fivefold less by P5 as compared with the wild-type protein
Ssc1 [17]
  tryptophan fluorescence quenching upon ATP binding, in words: significantly lowered quenching of tryptophan fluorescence
Ssc1 [18]; anisotropy decrease up to 5 min
  substrate (peptide) release upon ATP addition: < 10%
Yeast cells
  growth phenotype, in words: severe growth defect, as evidenced by its inviability on 5-FOA medium; also recorded: inviable

## B12
Ssc1 [15]
  stimulation of ATPase activity by P5, in words: severely impaired stimulation by substrate
Ssc1 [17]
  tryptophan fluorescence quenching upon ATP binding, in words: markedly compromised
Ssc1 [18]
  ATP-induced substrate release, in words: markedly compromised in ATP-dependent conformational changes required for release of bound substrate
Yeast cells
  growth phenotype, in words: lethal, as demonstrated by lack of growth on 5-FOA
